The values that follow come from article PMC7815202 (ChemMedChem, 2020).

Assay [1] has as its target T1, bovine spleen ADA (Bos taurus, UniProt P56658).
T1 sequence (P56658 1-363): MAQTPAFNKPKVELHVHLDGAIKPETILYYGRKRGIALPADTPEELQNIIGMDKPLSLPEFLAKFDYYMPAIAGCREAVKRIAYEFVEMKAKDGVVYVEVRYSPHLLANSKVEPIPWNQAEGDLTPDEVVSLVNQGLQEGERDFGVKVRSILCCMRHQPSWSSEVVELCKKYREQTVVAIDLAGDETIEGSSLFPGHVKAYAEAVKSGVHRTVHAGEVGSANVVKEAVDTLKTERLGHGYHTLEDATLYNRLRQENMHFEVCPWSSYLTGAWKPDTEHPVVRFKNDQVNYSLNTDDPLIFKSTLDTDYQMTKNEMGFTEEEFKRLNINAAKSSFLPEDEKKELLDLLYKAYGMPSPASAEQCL
Put plainly: Cuvette fluorescence assay of ADA. Format: biochemical. The gist of the method: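 Bovine spleen ADA, diluted to 1.15 U mL⁻¹ in 50 mM phosphate buffer pH 7.4 and kept on ice. Test compound (final 1–1000 µM, 0.1 µM for one analogue; DMSO stocks) and tzA (1 mM DMSO stock) were stirred 1 min in buffer in a quartz cuvette at 25.0 °C. ADA was then added. Emission at 410 nm (excitation 322 nm) was read every 10 s for 20 min.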

Assay [2] has as its target T1, bovine spleen ADA. Put plainly: HTS plate-reader fluorescence assay of ADA. The format is biochemical. The following applies: 200 μM, initial MBP library screen, relative to negative control.
For assay [3], the system named is ADA. The following applies: non-HTS assay format; ref 8e; cited from earlier work.
The target of assay [4] is ADA. The following applies: ref Cristalli et al. 1a; cited from earlier work.
Setting [5] is: converted from IC50 by Cheng-Prusoff, three independent experiments.
[6] abbreviates: cuvette, 25 °C, three independent experiments.

Several values for one entry are separate records, joined by “and”; a condition that tells them apart may be missing. Equal entries are not always repeated. Where two headings read alike, the source gives them in different places.

Consider `Oc1ccccc1-c1ncc[nH]1` [Compound 3, 2-imidazolyl phenol], for which the Ki at bovine spleen ADA [1] (setting [5]) was determined as 77 ± 14 µM. This compound registered an IC50 against bovine spleen ADA [1] (setting [6]) of 93 ± 17 µM. Also, at bovine spleen ADA [2], the “percent inhibition of ADA” value is ~ 83% and 83%.
`Oc1ccccc1-c1ncco1` [Compound 4, 2-oxazolyl phenol] yielded a Ki on bovine spleen ADA [1] (setting [5]) of 215 ± 12 µM. This compound also showed an IC50 at bovine spleen ADA [1] (setting [6]) of 260 ± 14 µM. Moreover, on bovine spleen ADA [2], the “percent inhibition of ADA” value was 61%.
Turning to `C[C@H]1CN=C(c2ccccc2O)O1` [Compound 6, (S)-2-(5-Methyl-4,5-dihydrooxazol-2-yl)phenol], at bovine spleen ADA [1], half-maximal inhibition (IC50) was put at 194 ± 4 µM and the Ki stood at 161 ± 3 µM.
The like results for `C[C@@H]1CN=C(c2ccccc2O)O1` [Compound 7, (R)-2-(5-Methyl-4,5-dihydrooxazol-2-yl)phenol] were, in that order, 188 ± 10 µM and 156 ± 8 µM.
“erythro-9-(2-hydroxy-3-nonyl) adenine [EHNA]”: in the assay on ADA [3], the half-inhibitory concentration (IC50) was 0.023 ± 0.004 µM and the Ki is 0.019 ± 0.004 µM. In addition, the Ki at ADA [4] was approximately 0.005 µM.

As usually defined, the Ki is a measure of affinity in units of concentration, obtained from inhibition or displacement. The term IC50 denotes the concentration that inhibits the measured activity by half.
